MIC data for 6 molecules are collected here from ChEMBL document CHEMBL1144468, “Stepwise exposure of Staphylococcus aureus to pleuromutilins is associated with stepwise acquisition of mutations in rplC and minimally affects susceptibility to retapamulin” (2007).

≈ marks a conversion by molar mass, not a printed value. Where only a bound is given, the exact number is not on record here.

Assay type in all cases: functional
Test [1] has as its system Staphylococcus aureus. The experiment in a line: Antibacterial activity against Staphylococcus aureus RN4220 with rplC G152D, D159Y and G144R mutation. The method, boiled down:
(§1)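 Third-step mutants: second-step mutants were plated on five other pleuromutilins, each at 2 times its own MIC. Colonies appearing after extended incubation were replated at the selective concentration to confirm resistance. L3 was sequenced by colony PCR. These isolates grow very slowly; colonies form on blood agar only after more than 72 h.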

In test [2] the test system is Staphylococcus aureus. Kind of test: Antibacterial activity against Staphylococcus aureus RN4220 with rplC G152D, D159Y, G155R and H134N mutation. The method, boiled down: as §1
The subject of test [3] is Staphylococcus aureus. Kind of test: Antibacterial activity against Staphylococcus aureus 2A1-1 with rplC G152D, D159Y and unmapped mutation. The method, boiled down: as §1
For test [4], the system named is Staphylococcus aureus. The experiment in a line: Antibacterial activity against Staphylococcus aureus 2A1-1 fast2 with rplC D159Y and unmapped mutation. The method, boiled down: (§2)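 Fast-growing variants of slow third-step mutants. Single colonies were streaked on unsupplemented LB agar and held more than 3 days at 37°C. At least 2 fast-growing colonies per mutant were purified on LB agar, then taken for MIC testing and sequencing.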

In test [5] the test system is Staphylococcus aureus. Kind of test: Antibacterial activity against Staphylococcus aureus 2A1-1 fast1 with rplC D159Y and unmapped mutation. The essentials: as §2
In test [6] the test system is Staphylococcus aureus. The experiment in a line: Antibacterial activity against Staphylococcus aureus RN4220 with rplC G152D mutation. The method, boiled down: (§3)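 Spontaneous first-step mutants of S. aureus RN4220. An overnight brain heart infusion culture was plated on LB agar with 1.0 µg/ml tiamulin. Colonies were patched to drug-free LB for 16 h at 37°C, then replica plated on LB agar with 1, 5, 10 and 20 µg/ml tiamulin. The rplC (L3) mutation was identified by colony PCR and sequencing.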

For test [7], the system named is Staphylococcus aureus. Kind of test: Antibacterial activity against Staphylococcus aureus RN4220 with rplC G152D, D159Y and G155R mutation. The method, boiled down: as §1
For test [8], the system named is Staphylococcus aureus. The experiment in a line: Antibacterial activity against Staphylococcus aureus 2A1-7 with rplC G152D, D159Y and unmapped mutation. The essentials:
as §1

The subject of test [9] is Staphylococcus aureus. Kind of test: Antibacterial activity against Staphylococcus aureus 2A1-7 fast1 with rplC D159Y and unmapped mutation. The method, boiled down: as §2
Test [10] has as its system Staphylococcus aureus. The experiment in a line: Antibacterial activity against Staphylococcus aureus RN4220 with rplC D159Y mutation. The essentials: as §3
In test [11] the test system is Staphylococcus aureus. Kind of test: Antibacterial activity against Staphylococcus aureus RN4220 with rplC G152D and D159Y mutation. The essentials: (§4)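 Second-step mutants came from the first-step L3 G152D RN4220 mutant. An overnight culture (2 x 10^9 CFU total) was plated on LB agar with 10 µg/ml tiamulin. Colonies were recultured on 10 µg/ml tiamulin to confirm resistance. L3 was sequenced after colony PCR.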

Test [12] relates to Staphylococcus aureus. Kind of test: Antibacterial activity against Staphylococcus aureus RN4220 with rplC G152D and G155R mutation. The essentials: as §4
Test [13] concerns Staphylococcus aureus. Kind of test: Antibacterial activity against wild type Staphylococcus aureus RN4220.
The test system of test [14] is Staphylococcus aureus. Kind of test: Antibacterial activity against Staphylococcus aureus RN4220 with rplC G155R mutation. The method, boiled down: as §3
In test [15] the test system is Staphylococcus aureus. The experiment in a line: Antibacterial activity against Staphylococcus aureus RN4220 with rplC S158L mutation. The essentials:
as §3

In test [16] the test system is Staphylococcus aureus. Kind of test: Antibacterial activity against Staphylococcus aureus RN4220 with rplC G152D, D159Y, G155R and A150T mutation. The method, boiled down:
as §1

The subject of test [17] is Staphylococcus aureus. The experiment in a line: Antibacterial activity against Staphylococcus aureus 2A1-7 fast2 with rplC D159Y and unmapped mutation. The essentials:
as §2

Test [18] has as its system Staphylococcus aureus. The experiment in a line: Antibacterial activity against Staphylococcus aureus 2A1-8 with rplC G152D, D159Y and unmapped mutation. The method, boiled down: as §1

Regarding `O=C(N[C@H](CO)[C@H](O)c1ccc([N+](=O)[O-])cc1)C(Cl)Cl` [CHLORAMPHENICOL], the MIC in test [1], in [2], in test [3], in test [4], in [5] and in test [6] was 8 µg/mL (≈ 24.8 µM) in each case. For the same molecule, the MIC worked out at 4 µg/mL (≈ 12.4 µM) in test [7]; 4 µg/mL (≈ 12.4 µM) in test [8]; 8 µg/mL (≈ 24.8 µM) in test [9]; 4 µg/mL (≈ 12.4 µM) in [10]; 8 µg/mL (≈ 24.8 µM) in test [11]; 8 µg/mL (≈ 24.8 µM) in [12]. Moreover, the minimal inhibitory concentration (MIC) in [13] turned out to be 4 µg/mL (≈ 12.4 µM); in test [14], 8 µg/mL (≈ 24.8 µM); in test [15] it was 4 µg/mL (≈ 12.4 µM); in [16], 8 µg/mL (≈ 24.8 µM); in test [17], 8 µg/mL (≈ 24.8 µM); in test [18] it was 4 µg/mL (≈ 12.4 µM).

In the case of `C[C@H]1COc2c(N3CCN(C)CC3)c(F)cc3c(=O)c(C(=O)O)cn1c23.C[C@H]1COc2c(N3CCN(C)CC3)c(F)cc3c(=O)c(C(=O)O)cn1c23.O` [LEVOFLOXACIN], the MIC came out at 0.25 µg/mL in test [1]; 0.5 µg/mL in [2]; 0.25 µg/mL in test [3]; 0.25 µg/mL in test [4]; 0.5 µg/mL in test [5]; 0.5 µg/mL in [6]. The MIC was 0.25 µg/mL in test [7]; 0.25 µg/mL in test [8]; 0.25 µg/mL in [9]; 0.5 µg/mL in [10]; 0.25 µg/mL in [11]; 0.25 µg/mL in test [12]. For the same molecule, the minimal inhibitory concentration (MIC) in [13] was 0.5 µg/mL; in test [14], 0.5 µg/mL; in test [15] it was 0.5 µg/mL; in test [16], 0.125 µg/mL; in test [17], 0.25 µg/mL; in [18], 0.25 µg/mL.

For the molecule `C/C(=C\C(=O)OCCCCCCCCC(=O)O)C[C@@H]1OC[C@H](C[C@@H]2O[C@H]2[C@@H](C)[C@H](C)O)[C@@H](O)[C@H]1O` [MUPIROCIN], the MIC in test [1], in [2], in test [6], in test [7], in [10] and in test [11] was 0.06 µg/mL (≈ 0.12 µM) throughout. Besides, the minimum inhibitory concentration (MIC) in test [12], in test [13], in [14], in [15] and in test [16] was 0.06 µg/mL (≈ 0.12 µM) throughout.

For the molecule `C=C[C@]1(C)C[C@@H](OC(=O)CS[C@@H]2C[C@H]3CC[C@@H](C2)N3C)[C@]2(C)[C@H](C)CC[C@]3(CCC(=O)[C@H]32)[C@@H](C)[C@@H]1O` [RETAPAMULIN], the minimal inhibitory concentration (MIC) in [1] came to 4 µg/mL (≈ 7.73 µM); in test [2], 0.125 µg/mL (≈ 0.241 µM); in [3], 8 µg/mL (≈ 15.5 µM); in test [4], 0.25 µg/mL (≈ 0.483 µM); in test [5], 0.25 µg/mL (≈ 0.483 µM); in test [6], 0.25 µg/mL (≈ 0.483 µM). The MIC came to 4 µg/mL (≈ 7.73 µM) in [7]; 8 µg/mL (≈ 15.5 µM) in [8]; 0.25 µg/mL (≈ 0.483 µM) in test [9]; 0.25 µg/mL (≈ 0.483 µM) in [10]; 1 µg/mL (≈ 1.93 µM) in test [11]; 1 µg/mL (≈ 1.93 µM) in test [12]. Moreover, the MIC in test [13] was not above 0.06 µg/mL; in test [14], 0.5 µg/mL (≈ 0.966 µM); in [15], 0.25 µg/mL (≈ 0.483 µM); in test [16], 0.25 µg/mL (≈ 0.483 µM); in test [17] it was 0.25 µg/mL (≈ 0.483 µM); in [18], 2 µg/mL (≈ 3.86 µM).

Take `CN(C)[C@@H]1C(O)=C(C(N)=O)C(=O)[C@@]2(O)C(O)=C3C(=O)c4c(O)cccc4[C@@](C)(O)[C@H]3C[C@@H]12` [TETRACYCLINE]: the MIC is 0.25 µg/mL (≈ 0.563 µM) in test [1]; 0.25 µg/mL (≈ 0.563 µM) in test [2]; not above 0.06 µg/mL in [3]; 0.25 µg/mL (≈ 0.563 µM) in [4]; 0.25 µg/mL (≈ 0.563 µM) in test [5]; 0.25 µg/mL (≈ 0.563 µM) in [6]. The minimum inhibitory concentration (MIC) in test [7] was 0.25 µg/mL (≈ 0.563 µM); in test [8] it was not above 0.06 µg/mL; in test [9], 0.25 µg/mL (≈ 0.563 µM); in test [10] it was 0.25 µg/mL (≈ 0.563 µM); in test [11], 0.25 µg/mL (≈ 0.563 µM); in test [12], 0.25 µg/mL (≈ 0.563 µM). The MIC in [13] was 0.25 µg/mL (≈ 0.563 µM); in [14], 0.25 µg/mL (≈ 0.563 µM); in test [15] it was 0.25 µg/mL (≈ 0.563 µM); in test [16] it was 0.25 µg/mL (≈ 0.563 µM); in test [17], 0.25 µg/mL (≈ 0.563 µM); in test [18], not above 0.06 µg/mL.

For the molecule `C=C[C@]1(C)C[C@@H](OC(=O)CSCCN(CC)CC)[C@]2(C)[C@H](C)CC[C@]3(CCC(=O)[C@H]32)[C@@H](C)[C@@H]1O` [TIAMULIN], the MIC in [1] came out at 32 µg/mL (≈ 64.8 µM); in [2], 2 µg/mL (≈ 4.05 µM); in test [3], 64 µg/mL (≈ 130 µM); in [4] it was 2 µg/mL (≈ 4.05 µM); in test [5] it was 2 µg/mL (≈ 4.05 µM); in test [6] it was 4 µg/mL (≈ 8.1 µM). Moreover, the minimal inhibitory concentration (MIC) in test [7] is more than 64 µg/mL; in [8] it was 64 µg/mL (≈ 130 µM); in test [9], 2 µg/mL (≈ 4.05 µM); in test [10], 4 µg/mL (≈ 8.1 µM); in [11], 16 µg/mL (≈ 32.4 µM); in test [12], 16 µg/mL (≈ 32.4 µM). Also, the MIC is 0.25 µg/mL (≈ 0.506 µM) in test [13]; 4 µg/mL (≈ 8.1 µM) in test [14]; 2 µg/mL (≈ 4.05 µM) in [15]; 4 µg/mL (≈ 8.1 µM) in test [16]; 2 µg/mL (≈ 4.05 µM) in test [17]; 32 µg/mL (≈ 64.8 µM) in [18].
